SIRT5 block: inhibitors of human sirtuin-5 desuccinylase; Q9NXA8; Purified SirT5, succinyl-peptide AMC, trypsin-coupled fluorescence; inhibition, % at 15 µM; 330,000 tested, 1.1% active; AID 652115; in the data active = inhibition above about 15%; inconclusive = no clear call, values can overlap the other calls
Target sequence (Q9NXA8 whole entry, looked up): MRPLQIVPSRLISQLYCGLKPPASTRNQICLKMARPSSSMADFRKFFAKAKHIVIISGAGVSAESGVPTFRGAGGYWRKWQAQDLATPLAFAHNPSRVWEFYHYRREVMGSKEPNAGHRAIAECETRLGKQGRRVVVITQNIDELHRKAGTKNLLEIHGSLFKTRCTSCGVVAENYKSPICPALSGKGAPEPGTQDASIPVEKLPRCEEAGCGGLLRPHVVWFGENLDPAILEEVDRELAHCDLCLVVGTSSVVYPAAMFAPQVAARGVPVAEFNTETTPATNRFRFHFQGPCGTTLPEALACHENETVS
E-selectin induc: E-selectin induction on HUVECs. P16581. activation, % at 7.58 µM. 260,000 tested, 0.37% active. HUVEC E-selectin immunofluorescence imaging; normalized: neutral wells 0, TNF-alpha wells 100;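 active = mean E-selectin-positive cell signal at least 10% of the positive control, reached in at least 60% of replicates, without over 20% cell loss; inconclusive = no rule given, readout overlaps actives, possibly toxicity-flagged; inactive = the rest, including those meeting only one limit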
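assay system = HUVEC, human umbilical vein endothelial cells | input = 3,000 HUVEC seeded per well | medium = EGM-2 growth medium on 0.1% gelatin-coated wells | dosing = one compound dose added by pin transfer | signal = immunofluorescence imaging | read-out basis = % PE-positive cells | control set = TNF-alpha, DMSO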
DENV2 CPE rescue: DENV2-induced cell death inhibition; DENV2-infected cells, cytopathic effect rescue, plate reader; CPE inhibition, % at 9.99 µM; 350,000 tested, 1.7% active; AID 651640; in the data active = CPE inhibition above about 20%, passing the limit was not always enough; inconclusive = no clear call, values can overlap the other calls; tested in BHK-21 cells;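 note: 0% = median of neutral control wells and 100% = median of positive control wells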
* marks the source's active call; other numbers are inactive results; ? = inconclusive; nt = no result shown; ! = a repeat was not active. The list is not random: actives were taken first. Their share in the collection is about 2.8%.

SMILES	SIRT5 block	E-selectin induc	DENV2 CPE rescue
Cc1cc(NCc2ccccn2)n2ncc(-c3ccc(Cl)cc3)c2n1	-1.9	0.0	-1.2
Clc1ccc(C2=NCCn3nc4ccccc4c32)cc1	-1.5	0.1	?
C[C@H]1CN([C@@H](C)CO)C(=O)c2ccccc2-c2ccccc2CO[C@H]1CN(C)Cc1ccc(F)cc1	22.9*	-0.2	0.2
C[C@@H]1CN([C@H](C)CO)C(=O)Cc2cc(NS(=O)(=O)c3ccc(Cl)cc3)ccc2O[C@H]1CN(C)S(=O)(=O)c1ccc(Cl)cc1	6.1	0.9	?
COc1ccc(NC(=O)Nc2ccc3c(c2)C(=O)N([C@H](C)CO)C[C@H](C)[C@@H](CN(C)C(=O)C2CCCCC2)OCCCC[C@@H](C)O3)cc1	0.2	0.1	31.8*
C[C@H](O)C#Cc1ccc2c(c1)O[C@H](CN(C)C(=O)c1ccccc1)[C@H](C)CN([C@@H](C)CO)S2(=O)=O	-3.2	-0.4	-6.3
CN1c2ccc(C#Cc3cccnc3)cc2[C@@H]2[C@@H](CCN2C(=O)C2CCCC2)[C@@H]1CO	5.4	0.2	?
CCC(=O)N1CCC2(CC1)CN(Cc1ccccn1)[C@H](CO)c1[nH]c3cc(OC)ccc3c12	-0.3	0.2	11.5
C/C=C/c1ccc2c(c1)O[C@@H](CN(C)Cc1cccc(F)c1)[C@@H](C)CN([C@H](C)CO)S2(=O)=O	13.0	-0.5	12.1
Cc1cccn2c(=O)c(/C=N/O)c(Nc3ccccc3F)nc12	nt	59.3*	-3.2
CCCN(Cc1nnc(-c2cccs2)o1)C(=O)c1cc(S(=O)(=O)N2CCOCC2)ccc1C	-6.1	7.2	1.7
C[C@@H]1CN([C@H](C)CO)C(=O)Cc2cc(NC(=O)Nc3cccc4ccccc34)ccc2O[C@@H]1CN(C)Cc1ccc(Oc2ccccc2)cc1	-1.4	nt	-0.7
O=C(C[C@H]1C=C[C@@H](NC(=O)c2ccccn2)[C@@H](CO)O1)NCc1cc(F)cc(F)c1	-1.9	1.0	6.6
C[C@@H]1CN([C@@H](C)CO)S(=O)(=O)c2ccc(C#CC(C)(C)O)cc2O[C@H]1CN(C)Cc1ccc(F)cc1	17.8*	0.6	0.7
CC(=O)C1=C(C)Nc2ncnn2C1c1ccc(F)cc1 (stereo unspecified)	0.0	-0.1	1.6
C[C@H](CO)N1C[C@H](C)[C@H](CN(C)Cc2ccc(C(F)(F)F)cc2)OCCCC[C@H](C)Oc2ccc(NC(=O)Cc3ccccc3)cc2C1=O	1.3	0.4	8.4
COc1ccc2c3c([nH]c2c1)[C@H](CO)N(Cc1nccs1)CC31CCN(C(=O)C2CCCC2)CC1	0.5	-0.1	-10.4
C[C@H](CO)N1C[C@H](C)[C@H](CN(C)C(=O)Nc2ccc(C(F)(F)F)cc2)OCCCC[C@H](C)Oc2ccc(NS(=O)(=O)c3ccc(Cl)cc3)cc2C1=O	39.9*	0.5	-0.7
C[C@H](NC(=O)[C@H]1[C@H](CO)[C@H]2Cn3c(cccc3=O)[C@H]2N1Cc1cccnc1)c1ccccc1	2.2	-0.4	-6.3
COc1cccc(CNC(=O)[C@H]2[C@H](CO)[C@H]3Cn4c(ccc(-c5ccncc5)c4=O)[C@@H]2N3C(C)=O)c1	-25.9	-0.2	-7.7
CCCC(=O)N1CC2(CN(C)C2)c2c(n(C)c3cc(OC)ccc23)[C@@H]1CO	nt	-0.2	-1.9
CC(C)NC(=O)N(C)C[C@H]1Oc2ccc(NC(=O)Cc3cn(C)c4ccccc34)cc2C(=O)N([C@@H](C)CO)C[C@@H]1C	2.1	2.3	6.2
COCCNC(=O)C[C@@H]1CC[C@@H]2[C@H](COc3ccc(NC(=O)Nc4cccc(F)c4)cc3C(=O)N2C)O1	0.7	0.2	?
C[C@@H]1CN([C@@H](C)CO)C(=O)c2cc(C#C[C@@H](C)O)cnc2O[C@H]1CN(C)CC1CCCC1	4.7	-0.2	4.5
C[C@H]1CN([C@@H](C)CO)S(=O)(=O)c2ccc(/C=C/c3ccccc3)cc2O[C@H]1CN(C)C(=O)NC1CCCCC1	26.4*!	0.0	3.0
SMILES	SIRT5 block	E-selectin induc	DENV2 CPE rescue
C[C@H](CO)N1C[C@H](C)[C@@H](CN(C)CC2CCCCC2)Oc2c(NS(=O)(=O)c3ccc(F)cc3)cccc2C1=O	26.8*!	0.6	-7.6
CCOC(=O)C1(Cc2cccc(OC)c2)CCN(Cc2ccccc2)CC1	-0.5	32.6*	10.6
C[C@H](CO)N1C[C@H](C)[C@H](CN(C)C(=O)NC2CCCCC2)Oc2ccc(NC(=O)Nc3ccc4c(c3)OCO4)cc2C1=O	7.4	0.0	2.3
C[C@@H]1CN([C@H](C)CO)C(=O)c2cc(NS(=O)(=O)c3cn(C)cn3)ccc2O[C@@H](C)CCCCO[C@@H]1CN(C)C(=O)c1ccncc1	-2.6	-0.4	-9.4
Cc1ccc(S(=O)(=O)Nc2ccc3c(c2)C(=O)N([C@H](C)CO)C[C@@H](C)[C@@H](CN(C)Cc2ccc(C(F)(F)F)cc2)OCCCC[C@@H](C)O3)cc1	17.7*	nt	-26.0
COc1cccc2sc3cc(NCc4ccc(C)o4)ccc3c(=O)c12	nt	-0.7	56.3*
Cc1cc(Br)ccc1OCCOCCN1CCCC1	-2.8	nt	2.7
C[C@@H]1CCCCO[C@H](CN(C)C(=O)c2ccccc2)[C@@H](C)CN([C@H](C)CO)C(=O)c2cc(NS(=O)(=O)c3cn(C)cn3)ccc2O1	-2.1	-0.1	7.6
COc1ccc(NC(=O)Nc2ccc3c(c2)C(=O)N([C@H](C)CO)C[C@@H](C)[C@@H](CN(C)C(=O)C2CCCCC2)OCCCC[C@H](C)O3)cc1	16.8*!	1.6	45.5*!

From PubChem BioAssay
